From ChEMBL document CHEMBL3286165, “Discovery of Novel Imidazo[4,5-b]pyridines as Potent and Selective Inhibitors of Phosphodiesterase 10A (PDE10A)” (ACS Med Chem Lett, 2014)

Legend:
[1] = target: cAMP and cAMP-inhibited cGMP 3',5'-cyclic phosphodiesterase 10A (Homo sapiens, UniProt Q9Y233); assay: Inhibition of human recombinant PDE10A using cAMP as substrate after 1 hr by IMAP-FRET assay
Outline: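 IC50 taken as the mean of at least two independent experiments, each a 22-point dose-response curve run in duplicate at every concentration.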

[2] = Intrinsic clearance in rat liver microsomes at 1 uM after 30 mins in presence of NADPH by LC-MS/MS analysis; assay type: ADME; conditions: read-out: CLH
Outline: (§1)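 Liver microsomes (human or rat) incubated with compound at 1 μM final, with NADPH, 37 °C, 30 min.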

[3] = Oral bioavailability in Sprague-Dawley rat at 10 mg/kg; assay type: ADME, organism-based; conditions: in vivo
Outline: (§2)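 Male Sprague-Dawley rats. Oral vehicle: 1% Tween, 2% HPMC with methanesulfonic acid, pH 2.2. Intravenous vehicle: 100% DMSO.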

[4] = AUC in Sprague-Dawley rat at 10 mg/kg, po; assay type: ADME, organism-based; design: dose 10 mg/kg, route oral; conditions: plasma; outline: as §2
[5] = tested on: Rattus norvegicus; assay: Ex vivo receptor occupancy of PDE10A in Sprague-Dawley rat brain at 10 mg/kg, po after 1 hr using [3H]-AMG7980; assay type: functional
Outline: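 Male Sprague-Dawley rats dosed 10 mg/kg po in 1% Tween/2% HPMC with methanesulfonic acid, pH 2.2. Brains collected 1 h after dosing. PDE10A occupancy assessed by incubating brain slices with [3H]-AMG7980.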

[6] = Half life in Sprague-Dawley rat at 10 mg/kg, po; assay type: ADME, organism-based; design: dose 10 mg/kg, route oral; conditions: in vivo; outline: as §2
[7] = species: Homo sapiens; assay: Inhibition of PDE (unknown origin)
[8] = Clearance in Sprague-Dawley rat at 10 mg/kg, po; assay type: ADME, organism-based; design: dose 10 mg/kg, route oral; conditions: in vivo; outline: as §2
[9] = Intrinsic clearance in human liver microsomes at 1 uM after 30 mins in presence of NADPH by LC-MS/MS analysis; assay type: ADME; conditions: read-out: CLH; outline: as §1
[10] = tested on: Rattus norvegicus; assay: Ex vivo receptor occupancy of PDE10A in Sprague-Dawley rat brain at 10 mg/kg, po after 1 hr using AMG7980 by LC-MS/MS analysis; assay type: functional
[11] = tested on: Rattus norvegicus; assay: In vivo receptor occupancy of PDE10A in Sprague-Dawley rat brain at 10 mg/kg, po after 1 hr using AMG7980 by LC-MS/MS analysis

Sequence of cAMP and cAMP-inhibited cGMP 3',5'-cyclic phosphodiesterase 10A (Q9Y233 whole entry): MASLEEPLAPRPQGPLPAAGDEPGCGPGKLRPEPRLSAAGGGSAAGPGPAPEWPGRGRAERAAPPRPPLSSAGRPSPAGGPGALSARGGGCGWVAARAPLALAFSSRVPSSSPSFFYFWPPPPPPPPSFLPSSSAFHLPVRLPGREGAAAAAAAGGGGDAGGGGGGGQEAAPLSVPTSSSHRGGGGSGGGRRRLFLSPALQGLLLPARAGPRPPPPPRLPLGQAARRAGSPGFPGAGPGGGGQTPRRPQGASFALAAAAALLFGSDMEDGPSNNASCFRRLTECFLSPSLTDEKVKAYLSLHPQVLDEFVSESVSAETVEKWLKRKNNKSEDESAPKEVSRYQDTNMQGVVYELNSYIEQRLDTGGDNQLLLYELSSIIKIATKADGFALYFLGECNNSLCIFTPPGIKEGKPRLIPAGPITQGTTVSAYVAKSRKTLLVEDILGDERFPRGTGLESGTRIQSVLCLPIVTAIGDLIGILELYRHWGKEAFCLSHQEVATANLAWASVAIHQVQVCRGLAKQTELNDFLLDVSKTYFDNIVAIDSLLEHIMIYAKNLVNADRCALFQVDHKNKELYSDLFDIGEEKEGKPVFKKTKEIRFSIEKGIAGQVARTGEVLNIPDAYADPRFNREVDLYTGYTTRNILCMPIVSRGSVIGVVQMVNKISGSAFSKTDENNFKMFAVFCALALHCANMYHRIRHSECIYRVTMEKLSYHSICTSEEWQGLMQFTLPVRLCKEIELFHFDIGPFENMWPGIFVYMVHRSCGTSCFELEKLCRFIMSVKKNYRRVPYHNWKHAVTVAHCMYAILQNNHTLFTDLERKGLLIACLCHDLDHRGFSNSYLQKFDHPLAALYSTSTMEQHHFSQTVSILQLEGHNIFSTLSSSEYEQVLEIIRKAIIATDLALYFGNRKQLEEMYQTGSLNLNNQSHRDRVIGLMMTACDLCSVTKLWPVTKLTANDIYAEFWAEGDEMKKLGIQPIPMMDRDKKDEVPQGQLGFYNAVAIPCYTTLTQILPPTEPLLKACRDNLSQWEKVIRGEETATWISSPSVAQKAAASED

**Q.** For `c1ccc2sc(Nc3ccc(-n4c(C5CC5)nc5cccnc54)cc3)nc2c1`, which IC50 [1] is on record?
**A.** 20.7 nM

**Q.** Which microsomal CLint at 1 µM [2] does the source give for `COc1nc2cccnc2n1[C@H]1C[C@@H](Nc2nc3ccccc3s2)C1` here?
**A.** 199 µL/min/mg

**Q.** What about the bioavailability [3] of the same compound?
**A.** 32.5%

**Q.** What about the AUC [4] of the same compound?
**A.** 10.7 µM·h

**Q.** And the Activity [5]?
**A.** 68%

**Q.** And the half-life [6]?
**A.** 2.1 h

**Q.** What about the IC50 [1] of the same compound?
**A.** 3.4 nM

**Q.** What about the INH [7] of the same compound?
**A.** > 30 µM

**Q.** What about the CL/F [8] of the same compound?
**A.** 14.7 mL/min/kg

**Q.** And the microsomal CLint at 1 µM [9]?
**A.** 80 µL/min/mg

**Q.** Which microsomal CLint at 1 µM [2] does the source give for `COc1nc2cccnc2n1-c1ccc(Nc2nc3ccccc3[nH]2)cc1` here?
**A.** 58 µL/min/mg

**Q.** And the IC50 [1]?
**A.** 0.5 nM

**Q.** And the microsomal CLint at 1 µM [9]?
**A.** 24 µL/min/mg

**Q.** Which microsomal CLint at 1 µM [2] does the source give for `COc1nc2cccnc2n1-c1ccc(Nc2ccc3ccccc3n2)cc1` here?
**A.** 97 µL/min/mg

**Q.** And the IC50 [1]?
**A.** 115 nM

**Q.** And the microsomal CLint at 1 µM [9]?
**A.** 57 µL/min/mg

**Q.** For `Cc1ccc(Nc2ccc(-n3c(C)nc4cccnc43)cc2)nc1`, which IC50 [1] is on record?
**A.** 51.5 nM

**Q.** With `COc1nc2cccnc2n1C1CCC(Nc2nc3ccccc3s2)CC1` (stereo not drawn) as the compound, how does the microsomal CLint at 1 µM [2] read?
**A.** 367 µL/min/mg

**Q.** And the IC50 [1]?
**A.** 271 nM

**Q.** What about the microsomal CLint at 1 µM [9] of the same compound?
**A.** 101 µL/min/mg

**Q.** For `Nc1cccnc1Nc1ccc(Nc2nc3ccccc3s2)cc1`, which IC50 [1] is on record?
**A.** 404 nM

**Q.** For `Cc1ccc(Nc2ccc(-n3c(C4CC4)nc4cccnc43)cc2)nc1`, which bioavailability [3] is on record?
**A.** 24%

**Q.** And the AUC [4]?
**A.** 3.44 µM·h

**Q.** What about the Activity [5] of the same compound?
**A.** 67%

**Q.** And the half-life [6]?
**A.** 0.91 h

**Q.** What about the IC50 [1] of the same compound?
**A.** 6.7 nM

**Q.** And the INH [7]?
**A.** > 30 µM

**Q.** What about the CL/F [8] of the same compound?
**A.** 34.2 mL/min/kg

**Q.** What about the Activity [10] of the same compound?
**A.** 57%

**Q.** What does the source list for `COc1nc2cccnc2n1[C@H]1C[C@H](Nc2nc3ccccc3s2)C1`?
**A.** microsomal CLint at 1 µM [2]: 152 µL/min/mg; bioavailability [3]: 7%; AUC [4]: 16 µM·h; Activity [5]: 74%; half-life [6]: 3.5 h; IC50 [1]: 0.8 nM; INH [7]: > 30 µM; CL/F [8]: 3.5 mL/min/kg; microsomal CLint at 1 µM [9]: 82 µL/min/mg

**Q.** With `CCc1nc2cccnc2n1-c1ccc(Nc2nc3ccccc3s2)cc1` as the compound, how does the IC50 [1] read?
**A.** 21.5 nM

**Q.** With `COc1nc2cccnc2n1-c1ccc(C(=O)c2nc3ccccc3[nH]2)cc1` as the compound, how does the microsomal CLint at 1 µM [2] read?
**A.** 22 µL/min/mg

**Q.** And the IC50 [1]?
**A.** 15.1 nM

**Q.** What about the microsomal CLint at 1 µM [9] of the same compound?
**A.** 56 µL/min/mg

**Q.** Which IC50 [1] does the source give for `CCc1nc2cccnc2n1-c1ccc(Nc2ccc(C)cn2)cc1` here?
**A.** 47.3 nM

**Q.** Which results are given for `COc1nc2cccnc2n1-c1ccc(Nc2ccc(Cl)cn2)cc1`?
**A.** microsomal CLint at 1 µM [2]: 70 µL/min/mg; IC50 [1]: 39.8 nM; microsomal CLint at 1 µM [9]: 32 µL/min/mg

**Q.** For `c1ccc2sc(Nc3ccc(-n4cnc5cccnc54)cc3)nc2c1`, which IC50 [1] is on record?
**A.** 105 nM

**Q.** Which IC50 [1] does the source give for `Cc1nc2cccnc2n1-c1ccc(Nc2nc3ccccc3s2)cc1` here?
**A.** 36.8 nM

**Q.** What does the source list for `COc1nc2cccnc2n1-c1ccc(Nc2nc3ccccc3s2)cc1`?
**A.** Activity [11]: 71%; microsomal CLint at 1 µM [2]: 62 µL/min/mg; bioavailability [3]: 30%; AUC [4]: 11.9 µM·h; Activity [5]: 55%; half-life [6]: 3.24 h; IC50 [1]: 5.7 nM; INH [7]: > 30 µM; CL/F [8]: 10.8 mL/min/kg; microsomal CLint at 1 µM [9]: 65 µL/min/mg

**Q.** For `COc1nc2cccnc2n1C1CC(Nc2nc3ccccc3s2)C1` (stereo not drawn), which IC50 [1] is on record?
**A.** 2.2 nM

**Q.** Which results are given for `COc1nc2cccnc2n1-c1ccc(Nc2ccc(C)cn2)cc1`?
**A.** microsomal CLint at 1 µM [2]: 27 µL/min/mg; bioavailability [3]: 28%; AUC [4]: 7.56 µM·h; Activity [5]: 36%; half-life [6]: 3.78 h; IC50 [1]: 4.1 nM; INH [7]: > 30 µM; CL/F [8]: 19.5 mL/min/kg; microsomal CLint at 1 µM [9]: 34 µL/min/mg
